According to ChEMBL document CHEMBL4732196, “Structural optimization towards promising β-methyl-4-acrylamido quinoline derivatives as PI3K/mTOR dual inhibitors for anti-cancer therapy: The in vitro and in vivo biological evaluation” (Eur J Med Chem, 2021):

Columns and labels:
[1] = biological target: Microtubule-associated serine/threonine-protein kinase 1 (Homo sapiens) (UniProt Q9Y2H9); assay: Inhibition of human partial length MAST1 (S346 to V730 residues) expressed in bacterial expression system assessed as residual activity at 10 uM by kinome scan method relative to control
Summary of the method: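 KINOMEscan binding assay, test compound at 10 μM against a 52-kinase panel. % Ctrl = (compound signal − positive control signal)/(negative control signal − positive control signal) × 100, with DMSO as negative control (100%) and a positive control (0%).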

[2] = biological target: Phosphatidylinositol 4,5-bisphosphate 3-kinase catalytic subunit alpha isoform (Homo sapiens, UniProt P42336); assay: Inhibition of human partial length PIK3CA (R108 to N1068 residues) expressed in mammalian expression system assessed as residual activity at 10 uM by kinome scan method relative to control
Summary of the method: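 KINOMEscan competitive binding screen at 10 μM test compound against a 52-kinase panel. Output is % Ctrl = (test signal − positive control signal)/(negative control signal − positive control signal) × 100. DMSO is the negative control (100%) and the positive control is set to 0%.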

Chain of Phosphatidylinositol 4,5-bisphosphate 3-kinase catalytic subunit alpha isoform (P42336 whole entry, the tested form may be a part, canonical isoform): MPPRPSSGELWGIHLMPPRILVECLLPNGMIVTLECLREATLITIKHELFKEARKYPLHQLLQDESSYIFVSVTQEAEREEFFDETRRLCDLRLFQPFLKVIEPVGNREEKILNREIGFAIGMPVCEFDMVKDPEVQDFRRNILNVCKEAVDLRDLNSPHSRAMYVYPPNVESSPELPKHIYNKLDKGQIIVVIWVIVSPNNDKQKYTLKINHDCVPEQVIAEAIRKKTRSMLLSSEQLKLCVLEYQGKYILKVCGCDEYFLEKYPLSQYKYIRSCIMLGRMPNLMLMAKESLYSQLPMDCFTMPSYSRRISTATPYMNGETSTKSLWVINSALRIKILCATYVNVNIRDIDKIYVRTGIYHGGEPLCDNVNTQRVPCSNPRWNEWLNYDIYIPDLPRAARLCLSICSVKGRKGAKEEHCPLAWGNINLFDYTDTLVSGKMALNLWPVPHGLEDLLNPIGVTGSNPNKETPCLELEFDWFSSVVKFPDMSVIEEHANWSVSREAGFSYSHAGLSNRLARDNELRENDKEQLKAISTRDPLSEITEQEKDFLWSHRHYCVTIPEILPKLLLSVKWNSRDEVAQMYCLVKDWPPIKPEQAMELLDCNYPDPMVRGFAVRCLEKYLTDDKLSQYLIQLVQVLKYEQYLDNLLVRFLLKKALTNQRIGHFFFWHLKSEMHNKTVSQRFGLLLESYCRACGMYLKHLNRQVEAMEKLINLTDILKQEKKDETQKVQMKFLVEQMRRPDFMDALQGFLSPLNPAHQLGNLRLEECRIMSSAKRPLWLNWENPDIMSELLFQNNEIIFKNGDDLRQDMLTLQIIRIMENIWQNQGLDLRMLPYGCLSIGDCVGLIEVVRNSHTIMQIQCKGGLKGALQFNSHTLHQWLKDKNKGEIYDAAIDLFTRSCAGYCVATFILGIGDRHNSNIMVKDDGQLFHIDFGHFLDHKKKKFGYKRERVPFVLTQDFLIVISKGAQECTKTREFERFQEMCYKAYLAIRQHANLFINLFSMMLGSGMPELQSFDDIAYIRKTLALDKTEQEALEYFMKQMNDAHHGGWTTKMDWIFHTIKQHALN
Chain of Microtubule-associated serine/threonine-protein kinase 1 (Homo sapiens) (Q9Y2H9 whole entry, looked up, the tested form may be a part): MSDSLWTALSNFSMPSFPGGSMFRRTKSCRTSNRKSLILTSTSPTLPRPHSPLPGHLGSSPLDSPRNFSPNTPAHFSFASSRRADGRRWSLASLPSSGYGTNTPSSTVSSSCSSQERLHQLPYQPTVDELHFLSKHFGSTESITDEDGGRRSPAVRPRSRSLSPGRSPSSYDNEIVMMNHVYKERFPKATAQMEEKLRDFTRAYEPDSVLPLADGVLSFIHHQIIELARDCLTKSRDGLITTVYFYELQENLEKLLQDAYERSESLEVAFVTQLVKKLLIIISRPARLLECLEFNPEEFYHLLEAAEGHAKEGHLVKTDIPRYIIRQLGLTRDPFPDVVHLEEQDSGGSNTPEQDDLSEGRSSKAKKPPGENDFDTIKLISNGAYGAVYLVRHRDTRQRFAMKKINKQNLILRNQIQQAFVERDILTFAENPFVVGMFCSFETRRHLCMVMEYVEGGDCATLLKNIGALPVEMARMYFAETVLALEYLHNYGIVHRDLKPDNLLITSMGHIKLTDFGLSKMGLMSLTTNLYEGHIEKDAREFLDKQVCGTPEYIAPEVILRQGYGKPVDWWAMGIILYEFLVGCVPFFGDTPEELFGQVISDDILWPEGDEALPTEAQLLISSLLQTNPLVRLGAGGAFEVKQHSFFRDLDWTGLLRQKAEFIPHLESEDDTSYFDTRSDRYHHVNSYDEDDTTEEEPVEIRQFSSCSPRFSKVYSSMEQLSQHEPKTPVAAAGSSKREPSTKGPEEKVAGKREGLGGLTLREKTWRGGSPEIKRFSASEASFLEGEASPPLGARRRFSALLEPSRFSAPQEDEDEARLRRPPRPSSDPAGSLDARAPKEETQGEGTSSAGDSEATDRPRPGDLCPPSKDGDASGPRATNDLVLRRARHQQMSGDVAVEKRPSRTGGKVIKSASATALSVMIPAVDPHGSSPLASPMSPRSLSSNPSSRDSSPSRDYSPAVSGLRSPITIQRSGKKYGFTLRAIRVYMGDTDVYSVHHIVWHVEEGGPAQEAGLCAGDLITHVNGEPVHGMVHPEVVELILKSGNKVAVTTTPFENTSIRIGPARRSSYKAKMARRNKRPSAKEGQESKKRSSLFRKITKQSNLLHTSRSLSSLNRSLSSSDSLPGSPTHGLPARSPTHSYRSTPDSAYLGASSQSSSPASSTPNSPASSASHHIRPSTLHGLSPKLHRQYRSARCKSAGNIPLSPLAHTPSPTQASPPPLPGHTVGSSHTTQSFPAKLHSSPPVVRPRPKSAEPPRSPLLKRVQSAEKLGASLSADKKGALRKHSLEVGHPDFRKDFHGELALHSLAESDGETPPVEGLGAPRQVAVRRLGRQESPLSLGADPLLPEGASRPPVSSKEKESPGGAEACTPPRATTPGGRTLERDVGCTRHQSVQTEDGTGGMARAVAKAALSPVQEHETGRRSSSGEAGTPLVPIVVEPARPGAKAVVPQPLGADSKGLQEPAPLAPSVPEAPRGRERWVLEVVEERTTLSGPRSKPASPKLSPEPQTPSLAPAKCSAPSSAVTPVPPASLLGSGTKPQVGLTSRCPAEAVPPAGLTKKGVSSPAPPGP

COc1ncc(-c2ccc3nccc(/C(C)=C/C(=O)N4CCN(C)CC4)c3c2)cc1NS(=O)(=O)c1ccc(F)cc1F
Activity [1]: 58% | Activity [2]: 0%
